Assay outcomes (PubChem BioAssay)
p97 ATPase inh: blocks human p97 ATPase activity; actives 0.42% (n = 220,000); AID 1481; P55072; inhibition, % at 8 µM; recombinant p97 ATPase, Kinase-Glo ATP luminescence, 3 h; in the data active = inhibition above about 15%
Mdm2 ligase inh: Mdm2 E3 ligase (human) inhibition. Q00987. cell-based MDM2 ubiquitination luciferase reporter, 2 h; 0 = plate control, 100 = twice control, blank-subtracted. signal enhancement, % at 5 µM. actives 0.11% (n = 210,000);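 active = signal enhancement of 30% or more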;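 note: luminescence tracks abundance of the self-degrading MDM2-luciferase fusion protein; higher signal means inhibition of MDM2 E3 ligase activity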
Target sequence (Q00987 whole entry, looked up, the tested form may be a part): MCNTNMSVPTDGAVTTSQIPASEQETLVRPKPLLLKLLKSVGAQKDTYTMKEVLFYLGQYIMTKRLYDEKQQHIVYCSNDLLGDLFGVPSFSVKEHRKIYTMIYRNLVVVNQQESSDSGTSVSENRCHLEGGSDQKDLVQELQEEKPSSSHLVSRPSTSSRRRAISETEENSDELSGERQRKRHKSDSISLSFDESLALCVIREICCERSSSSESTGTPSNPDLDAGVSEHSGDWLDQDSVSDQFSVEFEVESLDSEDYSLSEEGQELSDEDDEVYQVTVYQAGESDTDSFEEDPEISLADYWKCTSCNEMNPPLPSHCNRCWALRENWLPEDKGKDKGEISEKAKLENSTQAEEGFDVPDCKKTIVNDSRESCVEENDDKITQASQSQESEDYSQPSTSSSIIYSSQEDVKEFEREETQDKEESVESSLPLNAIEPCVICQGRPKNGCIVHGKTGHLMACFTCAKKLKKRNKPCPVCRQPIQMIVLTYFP
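Material: Stable MDM2–luciferase fusion reporter cells | Amount: 2000 cells seeded into each well | Dosing: One concentration, 5 µM, with 0.2% DMSO | Incubation: 4 h cell settling then 2 h compound exposure, 37 °C | Measured by: Luciferase luminescence | Read-out basis: % enhancement relative to plate controls after blank subtraction | Benchmarks: Control and blank well means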
Cl transport mod: modulators of human KCC2 chloride dependent transport. KCC2 cells, thallium flux FluoZin-2 fluorescence. B-score of Tl+ flux slope (higher = more flux/activation; lower = inhibition) at 10 µM. actives 2.2% (n = 190,000). AID 1456;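 active = thallium flux slope and its plate-corrected score both differing from the plate sample mean at a set confidence after two filtering rounds, in either direction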;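 note: slope of fluorescence scaled to starting intensity during 10 to 20 s after thallium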
ROMK primary: modulates human ROMK potassium channel activity | Tet-inducible ROMK, thallium flux fluorescence; actives lie on both sides | actives 2% (n = 130,000) | AID 1918 | B-score at 10 µM | P48048;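 active = signal ratio slope over the read window, or its plate-corrected B-score, at least 3 SD from the plate mean, either direction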;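 note: B-score of the F/F0 ratio slope over 7 to 12 s after thallium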
PKD1 inh: PKD1 (human) kinase inhibition; Q15139; PKD1 kinase fluorescence polarization assay; inhibition, % (no concentration beside the values); actives 0.056% (n = 200,000); in the data active = inhibition above about 50%
DTT redox prof: compounds producing H2O2 with reducing agent – biochemical, NIH compound library profiling, artefact control for MLSCN library redox annotation, primary screen; DTT-dependent redox cycling H2O2, phenol red/HRP absorbance; 100% = 100 µM peroxide control, 0% = buffer; activation, % at 10 µM; actives 0.03% (n = 200,000); AID 878;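 active = activation of at least 50% relative to the plate's high and low controls in the primary single-dose screen; inactive = activation below 50%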;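 note: compound incubated with DTT at 0.8 mM final as the reducing agent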
FP interf 140K: interferes with fluorescence polarization in PKD inhibitor counter-screen | shares compounds with PKD1 inh | PKD1 FP assay interference counter-screen | inhibition, % at 10 µM | 85 tested, under 10 active | AID 1315; call rule not given here
DTT redox conf: confirmation of DTT-dependent redox cycling H2O2 generators. phenol red-HRP absorbance. actives 40% (n = 60). shares compounds with DTT redox prof. EC50, µM. AID 1234;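 active = EC50 under a set limit for hydrogen peroxide production with the reducing agent DTT present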
p97 confirm: confirmation of human p97 ATPase inhibitors; actives 44% (n = 760); shares compounds with p97 ATPase inh; inhibition, % at 8 µM; recombinant p97 ATPase, Kinase-Glo ATP luminescence;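 active = percent inhibition of p97 ATPase above a set limit, the primary screen's mean plus 3 SD, cut at about 15% in these data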
ROMK retest: human ROMK channel modulation, retest confirmation | shares compounds with ROMK primary | ROMK thallium flux, fluorescence ratio; active compounds read low | normalized thallium flux (F/F0 slope) at 10 µM | actives 54% (n = 3,000) | AID 1917;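 active = Flux at 10 µM at least 3 SD below or above vehicle control mean in one or both replicates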
A number is an active result; i = inactive; nt = not tested or not shown. The list is not random: actives were taken first. Their share in the collection is about 3.4%.

SMILES	p97 ATPase inh	Mdm2 ligase inh	Cl transport mod	ROMK primary	PKD1 inh	DTT redox prof	others
CN1CCN(Cc2ccc(Br)s2)CC1	i	i	i	i	i	i
Cc1cccc(N2C(=O)NC(=O)/C(=C\c3cccn3-c3ccc(Cl)cc3)C2=O)c1	i	40	i	nt	i	i
C=C1C(=O)O[C@H]2C[C@@H](C)[C@@H]3C=CC(=O)[C@@]3(C)C[C@H]12	nt	35	i	nt	nt	nt
O=C1C(=O)c2ccccc2-c2ccccc21	32	i	i	nt	i	284	DTT redox conf=0.71;p97 confirm=38
C=C1C(=O)O[C@@H]2C[C@@H](C)[C@@H]3C4OC4C(=O)[C@@]3(C)[C@@H](O)[C@H]12 (some centres not stated)	nt	31	i	nt	nt	nt
CC(C)n1c(O)c(C=NCc2cccnc2)c(=O)[nH]c1=S	i	i	i	nt	nt	nt
NC(=O)c1cn(C2OC(CO)C(O)C2O)c2ncnc(N)c12 (configuration not stated)	i	i	i	4	94	i	FP interf 140K=i;ROMK retest=i
CC1=[N+]([O-])C2(N)CCc3nonc3C2(O)C1 (configuration not stated)	i	i	i	nt	i	i
C=C1C(=O)O[C@@H]2C[C@@H](C)[C@@H]3C=CC(=O)[C@@]3(C)[C@@H](OC(=O)CC(=O)O[C@H]3[C@@H]4C(=C)C(=O)O[C@@H]4C[C@@H](C)[C@@H]4C=CC(=O)[C@]43C)[C@H]12	nt	i	i	nt	nt	nt
Cc1ccccc1C1=NCC(=S)Nc2ccc(Cl)cc21	i	nt	5.7	i	i	i
Cc1nc2c(=O)n(C)c(=O)nc-2n(C)n1	31	i	i	nt	i	293	DTT redox conf=2.8;p97 confirm=38
CN1/C(=C\C=Nc2ccccc2)C(C)(C)c2ccccc21	i	i	i	i	i	i
O=C(Cc1ccccc1)OC(COCc1ccccc1)CN1CCOCC1 (configuration not stated)	i	i	i	nt	i	i
FC(F)(F)c1cccc(N2CCNCC2)c1	i	nt	i	nt	nt	nt
C=CCN=C(SCC(=O)c1ccc(Cl)cc1)c1c(O)n(C)c(=O)n(C)c1=O	i	i	i	i	nt	nt
CCn1nc(-c2ccccc2)nc2c(=O)n(C)c(=O)nc1-2	37	i	i	nt	i	140	DTT redox conf=0.9;p97 confirm=34
Cc1cc(C)cc(N2C(=O)NC(=O)/C(=C/c3cccn3-c3ccc(Cl)cc3)C2=O)c1	i	nt	i	i	i	i
CN1CCN(c2cccc3c2C(=O)c2ccccc2C3=O)CC1	i	i	i	i	101	i	FP interf 140K=i
CN1c2ccccc2Oc2ccccc21	i	i	i	nt	i	i
CN1/C(=C\C=C\C2=[N+](C)c3ccc4ccccc4c3C2(C)C)C(C)(C)c2ccccc21	i	i	-6	nt	i	i
O=C1NC(=O)N(CCc2ccc(F)cc2)C(=O)/C1=C\C=C\c1ccccc1	i	50	nt	i	i	i
Cc1ccc(-n2c(O)c(/C=N/N3CCCCC3c3cccnc3)c(=O)[nH]c2=S)cc1 (configuration not stated)	i	nt	i	i	i	i
C=CCN1CC[C@@]2(C)c3cc(O)ccc3CC1[C@@H]2C	nt	i	i	nt	nt	nt
Cc1ccc(-c2nc3ccccc3c(=O)n2-c2cccnc2)cc1	i	34	i	i	i	i
Cc1ccc(C2=NC(C)(C)N3C2C3c2ccc([N+](=O)[O-])cc2)cc1 (configuration not stated)	i	i	i	nt	i	i
